APP 5UTR inh = APP translation inhibition | AID 1285 | SH-SY5Y APP 5'UTR-luciferase reporter, luminescence | inhibition, % at 2 µM | 0.82% of 190,000 active;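 active means inhibition above a set limit, derived from the sample mean plus 3 SD, cut at about 45% in these data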
FLuc inhib CS = counter-screen for luciferase assay inhibitors: firefly luciferase inhibition; 1.5% of 200,000 active; AID 1006; ATPLite firefly luciferase biochemical luminescence, 10 min; inhibition, % at 10 µM;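 active means inhibition above about 50% when tested at 10 µM, limit read from the data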
Target sequence (P08659 whole entry, looked up): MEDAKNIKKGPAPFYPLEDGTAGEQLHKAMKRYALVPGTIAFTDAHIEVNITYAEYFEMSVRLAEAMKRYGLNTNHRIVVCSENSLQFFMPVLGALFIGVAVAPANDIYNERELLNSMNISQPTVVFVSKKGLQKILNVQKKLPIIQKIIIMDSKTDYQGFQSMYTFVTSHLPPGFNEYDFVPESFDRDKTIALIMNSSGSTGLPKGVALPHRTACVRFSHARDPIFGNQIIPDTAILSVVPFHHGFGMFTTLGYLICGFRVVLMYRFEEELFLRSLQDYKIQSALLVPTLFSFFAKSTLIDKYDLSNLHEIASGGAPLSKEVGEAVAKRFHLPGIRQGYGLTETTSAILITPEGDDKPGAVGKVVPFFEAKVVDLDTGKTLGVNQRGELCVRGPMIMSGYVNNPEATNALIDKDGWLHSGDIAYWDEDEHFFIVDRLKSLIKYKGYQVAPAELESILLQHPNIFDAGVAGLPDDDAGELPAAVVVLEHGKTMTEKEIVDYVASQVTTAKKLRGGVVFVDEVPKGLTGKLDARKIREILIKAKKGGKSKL
NF-kB neuron act = NF-kB expression increase, human neuronal cells; NF-kB reporter expression; stronger effect = higher value; 1.6% of 190,000 active; fold change at 12.5 µM; AID 1239; in the data active means fold change above about 3.3
APP 5'UTR act = activates APP 5'UTR luciferase reporter; SH-SY5Y APP 5'UTR luciferase reporter, luminescence; zero percent = DMSO vehicle wells; AID 1276; 1% of 190,000 active; activation, % at 2 µM;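 active means activation above a set limit, based on mean plus 3 SD of controls, cut at about 140% in these data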
STAT1 activator = increases IFN-gamma driven STAT1 reporter signal; NIH 3T3 STAT1-luciferase reporter, luminescence; 100% = IFN-gamma alone, no compound; activation (% of control), % at 5.5 µM; 2.6% of 200,000 active;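 active means activation above the screen-wide mean activation plus 3 SD, cut at about 130% in these data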;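 further: raw ratio to IFN-gamma control signal so 100% means no change and 0% no light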
FLuc act counter = firefly luciferase counter-screen for stimulation assays | ATPlite luciferase biochemical, luminescence, 10 min; 0 = ATP-free wells, 1 = DMSO control | 200,000 tested, under 10 active | AID 1027 | activation factor at 10 µM | P08659;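 active means luciferase activation factor, scaled between plate controls, of at least 2 with compound at 10 µM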
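System: Luciferase/luciferin detection reagent, cell-free biochemical luciferase assay | Medium: PBS buffer for ATP | Dosing: Test compounds dosed from 2 mM stocks in 100% DMSO | Timing: 10 min at ambient temperature | Signal: Luminescence measurement of luciferase light output | Evaluation: Luciferase activation, seen as luminescence increase over controls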
* = called active by the depositor; / = not tested or not shown. Only some compounds are listed: those with a hit (about 4.8% of all), similar ones and a draw of the others.

SMILES	APP 5UTR inh	FLuc inhib CS	NF-kB neuron act	APP 5'UTR act	STAT1 activator	FLuc act counter
O=C1CC[C@@H](CN(Cc2ccccn2)Cc2nc(Cc3cccc(C(F)(F)F)c3)no2)N1	-4	1	1.2	4	104	1
Cc1cc(/C=N/NC(=O)c2ccccc2F)c(C)n1-c1ccccc1	-96	75*	3.1	96	131*	0.2
CCN(CC)C(=S)SCC(=O)c1ccccc1	-51	6	1.2	51	130*	0.9
CCn1c(C2CCN(Cc3ccccc3)CC2)n[nH]c1=S	-154	-6	1	154*	99	1.1
CCN(CC)c1ccc(-c2nnc(SCC(=O)Nc3ccccc3C#N)n2-c2ccccc2)cc1	-2	-9	0.75	2	105	1.1
N/C(Cc1cccs1)=N\OC(=O)COc1ccccc1	-12	-7	1.5	12	107	1.1
CC(C)c1ccc(NC(=O)CNS(=O)(=O)c2ccc(F)cc2)cc1	8	-1	1.3	-8	86	1
CCC(C)NC(=O)CSc1nc2c(sc(=S)n2Cc2ccco2)c(=O)n1-c1ccccc1 (stereo not given)	68*	-4	0.87	-68	92	1
O=C(NNc1nc2c(F)cccc2s1)c1cc(=O)c2ccccc2o1	-25	55*	1.4	25	95	0.5
Cc1cc(C)n(-c2nc3ccccc3c(=O)n2OCC(=O)OCc2ccccc2)n1	51*	-3	0.93	-51	104	1
Fc1ccc(-c2cnc(-c3cccs3)o2)cc1	-70	35	1.8	70	142*	0.7
O=C(N/N=C/c1c(Cl)cccc1Cl)c1n[nH]c2c1CCCC2	-46	42	1.6	46	128	0.6
Brc1ccc(-c2nc(N/N=C/c3cccnc3)c3ccccc3n2)cc1	10	96*	1.3	-10	97	0
O=C(NCc1ccccn1)C1CCN(S(=O)(=O)N2CCCC2)CC1	-1	-3	1.1	1	93	1
Cc1cccc(/C(N)=N/OC(=O)Cc2cccs2)c1	-41	19	2.7	41	132*	0.8
Cc1c(/C=C/C(=O)c2ccc(C(C)C)cc2)cnn1C	-44	58*	1.9	44	114	0.4
COc1ccc(C(CC(=O)NCC(OC)OC)NS(=O)(=O)c2ccc(Cl)cc2)cc1 (stereo not given)	-7	-11	1.4	7	93	1.1
CN(C)c1ccc(/C=C/C=N/Nc2nc(N3CCOCC3)nc(N3CCOCC3)n2)cc1	8	-3	0.8	-8	108	1
Cc1sc(NC(=O)c2ccccc2F)c(CN2CCCCC2)c1C	-24	-1	1.8	24	121	1
O=C(CNS(=O)(=O)/C=C/c1ccccc1)OC1CCOC1=O (stereo not given)	-15	-5	0.92	15	102	1.1
COc1ccc(/C=N/N=C2\SC(CC(=O)O)C(=O)N2c2ccccc2)c(OC)c1 (stereo not given)	-9	-6	1.2	9	97	1.1
O=C(Cc1c(F)cccc1Cl)N(Cc1ccccc1)c1ccccn1	4	-5	0.96	-4	92	1
c1ccc(Cn2ccc(-c3cnc(-c4ccccc4)s3)n2)cc1	-125	44	6.8*	125	142*	0.6
Cc1cc(/C=C2/C(=N)N3C(=NC2=O)SN=C3S(C)(=O)=O)c(C)n1-c1ccccc1F	-60	93*	2.8	60	112	0.1
c1ccc2[nH]c(SCC3CCCCO3)nc2c1 (stereo not given)	-152	41	3.7*	152*	131*	0.6
SMILES	APP 5UTR inh	FLuc inhib CS	NF-kB neuron act	APP 5'UTR act	STAT1 activator	FLuc act counter
COC(=O)CC1C(=O)NCCN1C(=O)CSc1nc2ccc([N+](=O)[O-])cc2s1 (stereo not given)	-5	-2	1.1	5	98	1
Cc1ccc(C(=O)O/N=C2\CCCc3ccccc32)cc1	4	94*	1.6	-4	135*	0.1
COc1cccc(/C=N/NC(=S)Nc2cccc(C(=O)O)c2)c1O	1	62*	1.8	-1	36	0.4
Cc1ccccc1/C=C\c1nc2ccccc2c(=O)[nH]1	-164	56*	4.4*	164*	121	0.4
N/C(=N\OC(=O)CC1CCCCC1)c1cccnc1	-9	65*	1.6	9	113	0.4
CCN(CC)S(=O)(=O)c1cccc(C(=O)Nc2nc3cc4c(cc3s2)OCCO4)c1	9	-7	0.87	13	99	1.1
CS(=O)(=O)c1ccc(S(=O)CC(=O)OCc2ccccc2)c([N+](=O)[O-])c1 (stereo not given)	48*	-5	0.18	-48	102	1.1
COc1ccccc1NC(=O)c1oc2ccc(C)cc2c1C	-2	22	2.5	2	129*	0.8

From PubChem
